Data set [1] can be described thus: Drug metabolism in human hepatocytes assessed as formation of 2-((4-((2,4-dioxothiazolidin-5-yl)methyl)phenoxy)methyl)-1-methyl-1H-benzo[d]imidazol-6-yl hydrogen sulfate at 30 uM after 3 hrs by radio-HPLC/LC-MS/MS analysis. The data set is classed as ADME, cell-based, Hepatocyte.
In data set [2] the target is T1, UDP-glucuronosyltransferase 2B15 (Homo sapiens, UniProt P54855).
T1 sequence (P54855 whole entry): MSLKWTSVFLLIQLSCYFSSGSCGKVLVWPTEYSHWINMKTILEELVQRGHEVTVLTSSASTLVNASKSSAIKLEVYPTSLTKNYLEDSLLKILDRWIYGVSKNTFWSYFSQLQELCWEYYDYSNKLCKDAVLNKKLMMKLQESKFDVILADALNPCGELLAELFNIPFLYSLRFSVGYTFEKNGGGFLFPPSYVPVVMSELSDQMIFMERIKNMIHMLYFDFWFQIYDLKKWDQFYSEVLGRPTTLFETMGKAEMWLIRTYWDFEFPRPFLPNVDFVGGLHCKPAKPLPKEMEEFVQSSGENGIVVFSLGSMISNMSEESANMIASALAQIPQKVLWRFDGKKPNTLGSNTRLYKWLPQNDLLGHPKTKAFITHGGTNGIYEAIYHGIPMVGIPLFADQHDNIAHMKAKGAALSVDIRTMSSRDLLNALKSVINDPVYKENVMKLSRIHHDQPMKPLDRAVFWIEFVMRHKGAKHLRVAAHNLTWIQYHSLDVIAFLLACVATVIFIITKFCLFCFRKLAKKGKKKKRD
The data set is described as follows: Activity of human UGT2B15 expressed in microsomes isolated from baculovirus infected insect cell assessed as enzyme-mediated 2-mercapto-3-(4-((6-methoxy-1-methyl-1H-benzo[d]imidazol-2-yl)methoxy)phenyl)propanoic acid formation at 20 uM after 4 hrs by radio-HPLC/LC-MS/MS analysis in presence of UDPGA. The format is ADME.

For data set [3], the target named is T2, UDP-glucuronosyltransferase 2B7 (Homo sapiens, UniProt P16662).
T2 sequence (P16662 whole entry): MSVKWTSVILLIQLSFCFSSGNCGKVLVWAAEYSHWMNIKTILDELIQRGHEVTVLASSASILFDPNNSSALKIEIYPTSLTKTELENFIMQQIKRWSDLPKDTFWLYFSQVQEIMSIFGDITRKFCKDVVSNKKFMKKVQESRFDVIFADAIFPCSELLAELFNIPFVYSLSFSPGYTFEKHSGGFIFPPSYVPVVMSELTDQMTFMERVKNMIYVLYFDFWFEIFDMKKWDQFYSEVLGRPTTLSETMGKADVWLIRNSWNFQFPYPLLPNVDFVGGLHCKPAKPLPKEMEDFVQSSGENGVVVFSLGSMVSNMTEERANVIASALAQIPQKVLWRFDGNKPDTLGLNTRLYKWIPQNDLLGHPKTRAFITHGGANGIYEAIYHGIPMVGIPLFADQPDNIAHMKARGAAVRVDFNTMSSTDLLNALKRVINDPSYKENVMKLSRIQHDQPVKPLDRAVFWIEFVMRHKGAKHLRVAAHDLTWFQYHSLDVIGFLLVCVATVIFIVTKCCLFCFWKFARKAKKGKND
The data set is described as follows: Activity of human UGT2B7 expressed in microsomes isolated from baculovirus infected insect cell assessed as enzyme-mediated 3-(4-((6-methoxy-1-methyl-1H-benzo[d]imidazol-2-yl)methoxy)phenyl)-2-(methylsulfinyl)propanamide formation at 20 uM after 4 hrs by radio-HPLC/LC-MS/MS analysis in presence of NADPH-generating system/SAM. The data set is classed as ADME.

The target of data set [4] is T3, Cytochrome P450 2C19 (Homo sapiens, UniProt P33261). The data set is described as follows: Activity of human CYP2C19 expressed in microsomes isolated from baculovirus infected insect cell assessed as enzyme-mediated 5-(4-((6-methoxy-1H-benzo[d]imidazol-2-yl)methoxy)benzyl)thiazolidine-2,4-dione formation at 20 uM after 2 hrs by radio-HPLC/LC-MS/MS analysis in presence of NADPH-generating system and NADPH-generating system/SAM. The data set is classed as ADME. The method in brief:
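Baculovirus/insect-cell microsomes expressing single human CYPs, 1 mg/ml protein, with 50 mM potassium phosphate (pH 7.4) or 100 mM Tris-HCl (pH 7.5). NADPH-generating system: 2 mM NADP⁺, 20 mM glucose 6-phosphate, 2 units/ml G6PDH, 10 mM MgCl₂. [¹⁴C]rivoglitazone at 20 μM, 2 h at 37°C with shaking. Control used insect-cell control supersomes. Stopped with acetonitrile; supernatant concentrated under nitrogen; metabolites analysed by radio-HPLC, LC-MS and LC-MS/MS.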

In data set [5] the target is T3, Cytochrome P450 2C19. Put plainly: Activity of human CYP2C19 expressed in microsomes isolated from baculovirus infected insect cell assessed as enzyme-mediated 3-(4-((6-methoxy-1-methyl-1H-benzo[d]imidazol-2-yl)methoxy)phenyl)-2-(methylthio)propanoic acid formation at 20 uM after 2 hrs by radio-HPLC/LC-MS/MS analysis in presence of NADPH-generating system/SAM and UDPGA/SAM. The data set is classed as ADME.

For the next data set, the target named is Cytochrome P450 2D6 (Homo sapiens, UniProt P10635). Put plainly: Activity of human CYP2D6 expressed in microsomes isolated from baculovirus infected insect cell assessed as enzyme-mediated 3-(4-((6-methoxy-1-methyl-1H-benzo[d]imidazol-2-yl)methoxy)phenyl)-2-(methylthio)propanoic acid formation at 20 uM after 2 hrs by radio-HPLC/LC-MS/MS analysis in presence of NADPH-generating system/SAM and UDPGA/SAM. The format is ADME.

For the next data set, the target named is Cytochrome P450 3A4 (Homo sapiens, UniProt P08684). The data set is described as follows: Activity of human CYP3A4 expressed in microsomes isolated from baculovirus infected insect cell assessed as enzyme-mediated 2-amino-3-((1-carboxy-2-(4-((6-methoxy-1-methyl-1H-benzo[d]imidazol-2-yl)methoxy)phenyl)ethyl)disulfanyl)propanoic acid formation at 20 uM after 2 hrs by radio-HPLC/LC-MS/MS analysis. The format is ADME. In short, it runs like this:
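Baculovirus-insect-cell microsomes expressing the human CYP (1 mg/ml protein) were incubated with [14C]rivoglitazone (20 μM) in 50 mM potassium phosphate (pH 7.4) or 100 mM Tris-HCl (pH 7.5) with an NADPH-generating system (2 mM NADP+, 20 mM glucose 6-phosphate, 2 units/ml G6PDH, 10 mM MgCl2) for 2 h at 37°C. Insect-cell control supersomes served as the control. Reactions were stopped with acetonitrile, and the concentrated supernatants were analysed by radio-HPLC, LC-MS and LC-MS/MS.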

A short description of data set [6]: Drug metabolism in monkey hepatocytes assessed as formation of 3-(4-((6-methoxy-1-methyl-1H-benzo[d]imidazol-2-yl)methoxy)phenyl)-2-(methylthio)propanamide at 30 uM after 3 hrs by radio-HPLC/LC-MS/MS analysis in presence of NADPH-generating system/SAM. The following applies: cynomolgus monkey.
The nature of data set [7]: Drug metabolism in monkey hepatocytes assessed as formation of 5-(4-((6-hydroxy-1-methyl-1H-benzo[d]imidazol-2-yl)methoxy)benzyl)thiazolidine-2,4-dione at 30 uM after 3 hrs by radio-HPLC/LC-MS/MS analysis in presence of NADPH-generating system and NADPH-generating system/SAM. The note with it: cynomolgus monkey.
Data set [8] in a line: Drug level in cynomolgus monkey liver microsomes treated with [14C]-rivoglitazone at 20 uM after 2 to 4 hrs by radio-HPLC/LC-MS/MS analysis in presence of UDPGA, UDPGA/SAM and NADPH-generating system. The data set is classed as ADME, Macaca fascicularis. For orientation: Liver microsomes are a subcellular fraction often used to study metabolism.

T3 sequence (P33261 whole entry): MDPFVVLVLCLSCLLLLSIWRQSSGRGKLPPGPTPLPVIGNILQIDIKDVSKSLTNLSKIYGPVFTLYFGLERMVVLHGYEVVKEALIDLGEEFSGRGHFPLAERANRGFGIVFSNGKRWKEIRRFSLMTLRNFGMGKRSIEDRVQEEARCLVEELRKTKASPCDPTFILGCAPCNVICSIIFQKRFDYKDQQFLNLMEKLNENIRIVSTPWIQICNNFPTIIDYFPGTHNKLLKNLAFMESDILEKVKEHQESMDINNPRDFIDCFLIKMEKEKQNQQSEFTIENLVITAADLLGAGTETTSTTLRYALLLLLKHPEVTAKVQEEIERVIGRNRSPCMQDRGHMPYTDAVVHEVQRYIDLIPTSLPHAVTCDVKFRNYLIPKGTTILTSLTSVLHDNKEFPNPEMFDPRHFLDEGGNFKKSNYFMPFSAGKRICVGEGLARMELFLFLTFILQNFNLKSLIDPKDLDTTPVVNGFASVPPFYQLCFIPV
Chain of Cytochrome P450 2D6 (P10635 whole entry): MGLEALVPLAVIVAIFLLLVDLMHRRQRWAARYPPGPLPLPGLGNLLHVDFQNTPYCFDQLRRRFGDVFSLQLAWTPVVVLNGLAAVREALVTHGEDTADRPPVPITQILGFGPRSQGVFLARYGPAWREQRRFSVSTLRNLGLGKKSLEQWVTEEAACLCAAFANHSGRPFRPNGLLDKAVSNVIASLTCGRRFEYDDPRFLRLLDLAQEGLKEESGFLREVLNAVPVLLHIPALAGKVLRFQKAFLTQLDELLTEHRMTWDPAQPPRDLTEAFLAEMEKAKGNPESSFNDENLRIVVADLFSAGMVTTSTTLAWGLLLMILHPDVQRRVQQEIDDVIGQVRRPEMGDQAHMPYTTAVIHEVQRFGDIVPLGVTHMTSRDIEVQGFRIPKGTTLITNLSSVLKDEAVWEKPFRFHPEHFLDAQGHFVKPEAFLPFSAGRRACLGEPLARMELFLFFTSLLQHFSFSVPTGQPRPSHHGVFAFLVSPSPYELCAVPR
Chain of Cytochrome P450 3A4 (P08684 whole entry): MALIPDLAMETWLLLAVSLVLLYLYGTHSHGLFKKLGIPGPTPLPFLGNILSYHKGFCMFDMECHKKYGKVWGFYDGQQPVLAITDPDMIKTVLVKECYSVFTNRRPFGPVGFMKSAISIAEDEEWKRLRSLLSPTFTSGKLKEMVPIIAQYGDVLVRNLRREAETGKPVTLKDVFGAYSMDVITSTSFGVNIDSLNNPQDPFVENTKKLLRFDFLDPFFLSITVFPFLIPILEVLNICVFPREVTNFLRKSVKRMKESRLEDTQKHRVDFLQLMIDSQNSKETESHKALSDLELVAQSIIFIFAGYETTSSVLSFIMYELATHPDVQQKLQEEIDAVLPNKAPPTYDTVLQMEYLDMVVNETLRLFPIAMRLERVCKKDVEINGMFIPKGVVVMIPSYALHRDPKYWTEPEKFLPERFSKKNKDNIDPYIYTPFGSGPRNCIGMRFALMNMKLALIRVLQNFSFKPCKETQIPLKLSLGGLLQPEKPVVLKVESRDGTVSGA

For the compound `COc1ccc2nc(COc3ccc(C[14CH]4SC(=O)NC4=O)cc3)n(C)c2c1.Cl` (racemic), the Drug metabolism result is listed as “metabolite_detected” in data set [1]; “metabolite_not_detected” in data set [2]; “metabolite_not_detected” in data set [3]; “metabolite_detected” on Cytochrome P450 2C19 [4]; “metabolite_not_detected” at Cytochrome P450 2C19 [5]; “metabolite_not_detected” on Cytochrome P450 2D6. Besides, the figures for the Drug metabolism result (at Cytochrome P450 3A4; in [6]; in data set [7]) were “metabolite_not_detected”, “metabolite_detected” and “metabolite_detected”, respectively.
As to `COc1ccc2nc(COc3ccc(CC(S)C(=O)O)cc3)n(C)c2c1` (stereo not given), in data set [8], the Drug metabolism entry is reported as “metabolite_detected”.
